pEC0.5 and [3H]NMS equilibrium binding (%) data for 29 molecules are collected here from ChEMBL document CHEMBL1148351, “Probing the pharmacophore for allosteric ligands of muscarinic M2 receptors: SAR and QSAR studies in a series of bisquaternary salts of caracurine V and related ring systems” (J Med Chem, 2004).

Experiment [1] concerns the target T1, Muscarinic acetylcholine receptor M2 (Sus scrofa) (UniProt P06199).
T1 sequence (whole entry): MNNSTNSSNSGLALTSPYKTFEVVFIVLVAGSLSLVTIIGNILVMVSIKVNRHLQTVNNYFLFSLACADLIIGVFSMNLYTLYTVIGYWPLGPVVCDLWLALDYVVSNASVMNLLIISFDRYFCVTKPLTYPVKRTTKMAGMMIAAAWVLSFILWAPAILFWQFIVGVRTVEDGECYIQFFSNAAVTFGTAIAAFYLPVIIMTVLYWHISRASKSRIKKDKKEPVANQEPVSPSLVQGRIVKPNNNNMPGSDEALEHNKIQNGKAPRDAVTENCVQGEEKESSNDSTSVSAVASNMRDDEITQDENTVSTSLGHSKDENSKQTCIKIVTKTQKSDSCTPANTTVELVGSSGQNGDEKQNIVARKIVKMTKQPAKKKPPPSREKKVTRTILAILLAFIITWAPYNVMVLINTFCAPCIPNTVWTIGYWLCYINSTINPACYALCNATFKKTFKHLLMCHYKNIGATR
Description: Concentration for half maximal inhibition of [3H]NMS dissociation from muscarinic acetylcholine receptor M2 in porcine heart ventricles. Summed up: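 Porcine cardiac homogenates, 0.2 nM [3H]NMS in 4 mM Na2HPO4/1 mM KH2PO4 pH 7.4, 23 °C; preincubated 30 min, then dissociation started with 1 μM atropine with or without modulator. Specific binding sampled over 120 min (complete) or at t=0 and 10 min (two-point). Apparent k-1 expressed as % control; four-parameter logistic fit gives EC0.5,diss. Two to four experiments; nonspecific defined by 10^-6 M atropine; filtration, scintillation counting.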

The target in experiment [2] is T1, Muscarinic acetylcholine receptor M2 (Sus scrofa). Description: Equilibrium binding to muscarinic acetylcholine receptor M2 using [3H]NMS in porcine heart ventricles.

Consider `C1=C2C[N@+]3(Cc4ccccc4)CCC45c6ccccc6N6C7OCC=C8C[N@+]9(Cc%10ccccc%10)CCC%10%11c%12ccccc%12N(C(OC1)C(C2CC43)C65)C%10C7C8CC%119` (some centres not stated), for which the pEC0.5 in experiment [1] was found to be 7.12. In experiment [2], this molecule registered a [3H]NMS equilibrium binding (%) of 86.4%. The like results for `N#CC[N+]12CC[C@@]34c5ccccc5N5[C@@H]6OCC=C7C[N+]8(CC#N)CC[C@]9%10c%11ccccc%11N([C@@H]%11OCC=C(C1)[C@H](C[C@@H]32)C%11[C@H]54)[C@H]9[C@H]6[C@H]7C[C@@H]%108` (some centres not stated) were, in that order, 6.69 and 85.3%. The like results for `C1=C2C[N@+]3(Cc4ccc5ccccc5c4)CCC45c6ccccc6N6C7OCC=C8C[N@+]9(Cc%10ccc%11ccccc%11c%10)CCC%10%11c%12ccccc%12N(C(OC1)C(C2CC43)C65)C%10C7C8CC%119` (some centres not stated) were, in that order, 5.82 and 89%. `Brc1ccc(C[N+]23CC[C@@]45c6ccccc6N6[C@@H]7OCC=C8C[N+]9(Cc%10ccc(Br)cc%10)CC[C@]%10%11c%12ccccc%12N([C@@H]%12OCC=C(C2)[C@H](C[C@@H]43)[C@@H]%12[C@H]65)[C@H]%10[C@H]7[C@H]8C[C@@H]%119)cc1` (some centres not stated) came in with a pEC0.5 in experiment [1] of 6.29. Moreover, in experiment [2], the [3H]NMS equilibrium binding (%) came out at 113%. `C1=C2CN3CC[C@]45c6ccccc6N6[C@@H]7OCC=C8CN9CC[C@]%10%11c%12ccccc%12N([C@H](OC1)[C@@H]([C@H]64)[C@H]2C[C@H]35)[C@H]%10[C@H]7[C@H]8C[C@H]9%11` had a pEC0.5 in experiment [1] of 6.36. Besides, the [3H]NMS equilibrium binding (%) in experiment [2] amounted to 95.8%. The like results for `Fc1c(F)c(F)c(C[N@+]23CCC45c6ccccc6N6C7OCC=C8C[N@+]9(Cc%10c(F)c(F)c(F)c(F)c%10F)CCC%10%11c%12ccccc%12N(C%12OCC=C(C2)C(CC43)C%12C65)C%10C7C8CC%119)c(F)c1F` (some centres not stated) were, in that order, 7.27 and 111%. The like results for `C=CC[N@@+]12CC[C@@]34c5ccccc5N5/C=C6/[C@H]7C[C@H]8[C@@]9(CC[N@@+]8(CC=C)C/C7=C/CO)c7ccccc7N(/C=C(/[C@@H](C[C@@H]31)/C(=C\CO)C2)[C@H]54)[C@@H]69` were, in that order, 8.65 and 116%. The molecule `O=C(C[N+]12CC[C@@]34c5ccccc5N5[C@@H]6OCC=C7C[N+]8(CC(=O)c9ccccc9)CC[C@]9%10c%11ccccc%11N([C@@H]%11OCC=C(C1)[C@H](C[C@@H]32)[C@@H]%11[C@H]54)[C@H]9[C@H]6[C@H]7C[C@@H]%108)c1ccccc1` (some centres not stated) registered a pEC0.5 in experiment [1] of 5.49. Besides, the [3H]NMS equilibrium binding (%) in experiment [2] turned out to be 6.1%. In experiment [1], `FC(F)(F)c1ccc(C[N+]23CC[C@@]45c6ccccc6N6[C@@H]7OCC=C8C[N+]9(Cc%10ccc(C(F)(F)F)cc%10)CC[C@]%10%11c%12ccccc%12N([C@@H]%12OCC=C(C2)[C@H](C[C@@H]43)[C@@H]%12[C@H]65)[C@H]%10[C@H]7[C@H]8C[C@@H]%119)cc1` (some centres not stated) showed a pEC0.5 of 5.76. This molecule came in with a [3H]NMS equilibrium binding (%) in experiment [2] of 87%. The like results for `C[N+]12CC[C@@]34c5ccccc5N5[C@@H]6OCC=C7C[N+]8(C)CC[C@]9%10c%11ccccc%11N([C@@H]%11OCC=C(C1)[C@H](C[C@@H]32)[C@@H]%11[C@H]54)[C@H]9[C@H]6[C@H]7C[C@@H]%108` (some centres not stated) were, in that order, 8.09 and 115%. The molecule `C1=C2C[N@+]3(CC4CC4)CCC45c6ccccc6N6C7OCC=C8C[N@+]9(CC%10CC%10)CCC%10%11c%12ccccc%12N(C(OC1)C(C2CC43)C65)C%10C7C8CC%119` (some centres not stated) had a pEC0.5 in experiment [1] of 7.86. In experiment [2], this molecule returned a [3H]NMS equilibrium binding (%) of 110%. The like results for `COc1ccc(C[N+]23CC[C@@]45c6ccccc6N6[C@@H]7OCC=C8C[N+]9(Cc%10ccc(OC)cc%10)CC[C@]%10%11c%12ccccc%12N([C@@H]%12OCC=C(C2)[C@H](C[C@@H]43)[C@@H]%12[C@H]65)[C@H]%10[C@H]7[C@H]8C[C@@H]%119)cc1` (some centres not stated) were, in that order, 5.95 and 70.4%. The like results for `NC(=O)C[N+]12CC[C@@]34c5ccccc5N5[C@@H]6OCC=C7C[N+]8(CC(N)=O)CC[C@]9%10c%11ccccc%11N([C@@H]%11OCC=C(C1)[C@H](C[C@@H]32)[C@@H]%11[C@H]54)[C@H]9[C@H]6[C@H]7C[C@@H]%108` (some centres not stated) were, in that order, 6.65 and 87.8%. Take `C[N@@+]12CC[C@@]34c5ccccc5N5/C=C6/[C@H]7C[C@H]8[C@@]9(CC[N@@+]8(C)C/C7=C/CO)c7ccccc7N(/C=C(/[C@@H](C[C@@H]31)/C(=C\CO)C2)[C@H]54)[C@@H]69`: the pEC0.5 in experiment [1] stood at 7.02. The molecule further registered a [3H]NMS equilibrium binding (%) in experiment [2] of 104%. The like results for `C/C=C/C[N@+]12CCC34c5ccccc5N5C6OCC=C7C[N@+]8(C/C=C/C)CCC9%10c%11ccccc%11N(C%11OCC=C(C1)C(CC32)C%11C54)C9C6C7CC%108` (some centres not stated) were, in that order, 7.14 and 100%. The like results for `C[N+]12CCC34c5ccccc5N5/C=C6/C7CC8C9(CC[N+]8(C)C/C7=C/CO)c7ccccc7N(/C=C(/C(CC31)/C(=C/CO)C2)C54)C69` (configuration not stated) were, in that order, 7.87 and 119%.

Consider `C=CC[N+]12CC[C@@]34c5ccccc5N5[C@@H]6OCC=C7CN8CC[C@]9%10c%11ccccc%11N([C@@H]%11OCC=C(C1)[C@H](C[C@@H]32)[C@@H]%11[C@H]54)[C@H]9[C@H]6[C@H]7C[C@H]8%10` (some centres not stated), for which the pEC0.5 in experiment [1] was determined as 7.74. Besides, in experiment [2], the [3H]NMS equilibrium binding (%) worked out at 81.4%. With `CC#CC[N@+]12CCC34c5ccccc5N5C6OCC=C7C[N@+]8(CC#CC)CCC9%10c%11ccccc%11N(C%11OCC=C(C1)C(CC32)C%11C54)C9C6C7CC%108` (some centres not stated), in experiment [1], the pEC0.5 amounted to 7.36. Besides, the [3H]NMS equilibrium binding (%) in experiment [2] amounted to 103%. The like results for `C1=C2C[N+]3(CC4CO4)CC[C@@]45c6ccccc6N6[C@@H]7OCC=C8C[N+]9(CC%10CO%10)CC[C@]%10%11c%12ccccc%12N([C@H](OC1)[C@H](C2C[C@@H]43)[C@H]65)[C@H]%10[C@H]7[C@H]8C[C@@H]%119` (some centres not stated) were, in that order, 7.19 and 110%. In the case of `C#CC[N@+]12CCC34c5ccccc5N5C6OCC=C7C[N@+]8(CC#C)CCC9%10c%11ccccc%11N(C%11OCC=C(C1)C(CC32)C%11C54)C9C6C7CC%108` (some centres not stated), the pEC0.5 in experiment [1] came to 8.36. Also, in experiment [2], the [3H]NMS equilibrium binding (%) stood at 105%. Take `C=CC[N+]12CC[C@@]34c5ccccc5N5/C=C6\C7N(c8ccccc8[C@@]78CC[N+]7(CC=C)C/C(=C/CO)[C@@H]6C[C@@H]87)[C@@H]6OCC=C(C1)[C@H](C[C@@H]32)C6C54` (some centres not stated): in experiment [1], the pEC0.5 came out at 8.57. In experiment [2], this molecule yielded a [3H]NMS equilibrium binding (%) of 119%. The like results for `O=[N+]([O-])c1ccc(C[N+]23CC[C@@]45c6ccccc6N6[C@@H]7OCC=C8C[N+]9(Cc%10ccc([N+](=O)[O-])cc%10)CC[C@]%10%11c%12ccccc%12N([C@@H]%12OCC=C(C2)[C@H](C[C@@H]43)C%12[C@H]65)[C@H]%10[C@H]7[C@H]8C[C@@H]%119)cc1` (some centres not stated) were, in that order, 6.47 and 99.8%. The molecule `C=CC[N+]12CC[C@@]34c5ccccc5N5[C@@H]6OCC=C7C[N+]8(CC=C)CC[C@]9%10c%11ccccc%11N([C@@H]%11OCC=C(C1)[C@H](C[C@@H]32)[C@@H]%11[C@H]54)[C@H]9[C@H]6[C@H]7C[C@@H]%108` (some centres not stated) showed a pEC0.5 in experiment [1] of 7.95. In experiment [2], this molecule had a [3H]NMS equilibrium binding (%) of 109%. As to `C=CC[N+]12CC[C@]34c5cc(OC)c(OC)cc5N5C3[C@@H]3[C@@H](OCC=C(C1)[C@@H]3C[C@@H]42)N1c2cc(OC)c(OC)cc2[C@@]23CC[N+]4(CC=C)CC6=CCO[C@@H]5[C@@H](C12)[C@H]6C[C@@H]34` (some centres not stated), the pEC0.5 in experiment [1] was 6.69. `OC/C=C1\C[N+]2(C3C=CCCC3)CCC34c5ccccc5N5/C=C6/C7CC8C9(CC[N+]8(C8C=CCCC8)C/C7=C/CO)c7ccccc7N(/C=C(/C1CC32)C54)C69` (configuration not stated) came in with a pEC0.5 in experiment [1] of 8.07. Further, in experiment [2], the [3H]NMS equilibrium binding (%) was found to be 118%. The like results for `COc1ccc(C[N+]23CC[C@@]45c6ccccc6N6[C@@H]7OCC=C8C[N+]9(Cc%10ccc(OC)c(OC)c%10)CC[C@]%10%11c%12ccccc%12N([C@@H]%12OCC=C(C2)[C@H](C[C@@H]43)C%12[C@H]65)[C@H]%10[C@H]7[C@H]8C[C@@H]%119)cc1OC` (some centres not stated) were, in that order, 6.47 and 100%. In experiment [1], `C[N+]12CC[C@@]34c5ccccc5N5[C@@H]6OCC[C@@H]7C[N+]8(C)CC[C@]9%10c%11ccccc%11N([C@@H]%11OCC[C@H](C1)[C@H](C[C@@H]32)C%11[C@H]54)[C@H]9[C@H]6[C@H]7C[C@@H]%108` (some centres not stated) showed a pEC0.5 of 8.44. The same molecule displayed a [3H]NMS equilibrium binding (%) in experiment [2] of 104%.

Consider `C1=CC([N@+]23CCC45c6ccccc6N6C7OCC=C8C[N@+]9(C%10C=CCCC%10)CCC%10%11c%12ccccc%12N(C%12OCC=C(C2)C(CC43)C%12C65)C%10C7C8CC%119)CCC1` (some centres not stated), for which the pEC0.5 in experiment [1] turned out to be 7.7. In experiment [2], this molecule returned a [3H]NMS equilibrium binding (%) of 109%. For `O=C1c2ccccc2C(=O)N1CCC[N@+]12CCC34c5ccccc5N5C6OCC=C7C[N@+]8(CCCN9C(=O)c%10ccccc%10C9=O)CCC9%10c%11ccccc%11N(C%11OCC=C(C1)C(CC32)C%11C54)C9C6C7CC%108` (some centres not stated), in experiment [1], the pEC0.5 turned out to be 6.43. Besides, the [3H]NMS equilibrium binding (%) in experiment [2] worked out at 88.4%.
